This is an account of results in paper PMC11682233 (Scientific Reports, 2024).

In assay [1] the test system is NPC cells. Description: Preliminary NPC cytotoxicity screening. Type of assay: cell-based. The conditions noted are these: MTT, 48 h. In outline: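 3,000 NPC cells per well, plated 24 h, then given fresh medium with test compound at 0.1, 1, 10 or 100 µM for 48 h; cisplatin served as positive control. MTT at 0.5 mg/mL final in RPMI for 3 h at 37 °C. Formazan dissolved in DMSO, absorbance read at 540 nm. Run in triplicate; t-test, p < 0.05 significant.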

For assay [2], the system named is SUNE6-10B. Description: Clonogenic. Type of assay: cell-based.
Assay [3] concerns phosphorylated LRP6. Description: Western immunoblotting of Wnt signaling proteins in SUNE5-8F cells. Type of assay: cell-based. The conditions noted are these: IC25 and IC50 doses, 48 h. The procedure, abridged:
(§1)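 Lysates spun at 12,000 × g, 10 min, 4 °C; Bradford assay. 10% SDS-PAGE, nitrocellulose transfer, 5% BSA block 1 h, primary antibody overnight at 4 °C, HRP secondary 1 h at room temperature, ECL detection. Band densities normalised to β-actin, expressed relative to untreated control.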
(In general: Immunoblotting shows a protein as a band on a membrane.)

In assay [4] the test system is SUNE5-8F. Nature of the assay: Clonogenic. The class given is cell-based.
Assay [5] has as its system non-phosphorylated β-catenin. Description: Western immunoblotting of Wnt signaling proteins in SUNE5-8F cells. The class given is cell-based. The conditions noted are these: IC25 and IC50 doses, 48 h. The procedure, abridged:
as §1

Assay [6] deals with T1, FZD10 recombinant proteoliposome (Homo sapiens, UniProt Q9ULW2).
T1 sequence (Q9ULW2 21-581): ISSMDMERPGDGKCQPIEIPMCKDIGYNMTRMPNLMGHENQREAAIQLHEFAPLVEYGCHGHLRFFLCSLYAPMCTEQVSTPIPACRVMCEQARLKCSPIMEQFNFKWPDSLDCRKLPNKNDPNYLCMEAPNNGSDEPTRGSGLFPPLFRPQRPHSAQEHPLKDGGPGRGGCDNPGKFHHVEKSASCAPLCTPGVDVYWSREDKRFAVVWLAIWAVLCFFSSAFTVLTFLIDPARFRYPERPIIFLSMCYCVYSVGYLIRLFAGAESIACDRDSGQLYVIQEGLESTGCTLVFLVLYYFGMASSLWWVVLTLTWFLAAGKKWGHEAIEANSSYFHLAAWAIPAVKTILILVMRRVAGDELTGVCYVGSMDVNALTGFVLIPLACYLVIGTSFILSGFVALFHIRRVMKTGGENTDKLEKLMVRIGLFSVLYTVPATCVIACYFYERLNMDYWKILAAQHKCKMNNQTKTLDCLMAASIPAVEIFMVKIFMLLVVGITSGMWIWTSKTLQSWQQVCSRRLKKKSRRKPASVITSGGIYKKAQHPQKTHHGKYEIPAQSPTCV
Description: STD-NMR. The class given is binding. The settings on record: 230 nM protein, 0.3–1.5 µM ligand, D2O, 298 K. The procedure, abridged:
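STD-NMR at 600 MHz on a cryoprobe-equipped spectrometer, with the residual D2O peak (δH 4.70) as chemical shift reference. 1H spectral width 9600 Hz, 30° pulse angle, 2.5 s recycle delay, 8 scans.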

Assay [7] relates to non-phosphorylated β-catenin. Nature of the assay: Western immunoblotting of Wnt signaling proteins in SUNE6-10B cells. Type of assay: cell-based. The settings on record: IC50 dose, 48 h. In outline:
as §1

Assay [8] has as its system phosphorylated LRP6. Described as above. The class given is cell-based. The conditions noted are these: IC50 dose, 48 h. The procedure, abridged: as §1
The mark [9] stands for this setting: IC25 dose (doxazosin 7 µM, nicergoline 20 µM).
[10] abbreviates: IC50 dose (rilpivirine 4 µM, doxazosin 14 µM, nicergoline 40 µM).
The mark [11] stands for this setting: IC25 dose (rilpivirine 2 µM, doxazosin 7 µM, nicergoline 20 µM).

The structures appear in SMILES notation.

On to `COc1cc2nc(N3CCN(C(=O)C4COc5ccccc5O4)CC3)nc(N)c2cc1OC` (centres unmarked) [Doxazosin], for which the “50% inhibition cutoff at 100 µM” value in assay [1] is on record as “met the 50% inhibition cutoff at 100 µM”. Further, the colony formation entry in assay [2] (setting [9]), in assay [2] (setting [10]), in assay [4] (setting [11]) and in assay [4] (setting [10]) was “suppressed the colony formation” each time. The “expression of phosphorylated LRP6” value in assay [3] was “decreased”. Besides, the “expression of active β-catenin (non-phosphorylated β-catenin)” value in assay [5] was “decreased”. In addition, in assay [6], the “STD signals (binding to FZD10)” value was “STD signals for H5 and H6”.

For the molecule `CO[C@]12C[C@@H](COC(=O)c3cncc(Br)c3)CN(C)[C@@H]1Cc1cn(C)c3cccc2c13` [Nicergoline], in assay [1], the “50% inhibition cutoff at 100 µM” value is recorded as “met the 50% inhibition cutoff at 100 µM”. The colony formation result in assay [2] (setting [9]), in assay [2] (setting [10]), in assay [4] (setting [11]) and in assay [4] (setting [10]) was “suppressed the colony formation” throughout. The “expression of phosphorylated LRP6” value in assay [3] was “decreased”. Moreover, the “expression level of active β-catenin” value in assay [7] was “decreased”. In addition, in assay [5], the “expression of active β-catenin (non-phosphorylated β-catenin)” value was “decreased”. Also, in assay [6], the “STD signals (binding to FZD10)” value is “STD signals corresponding to H2 and H3”.

With `COc1cc2nc(N3CCN(C(=O)c4ccco4)CC3)nc(N)c2cc1OC` [Prazosin], the “50% inhibition cutoff at 100 µM” value in assay [1] is given as “met the 50% inhibition cutoff at 100 µM”. The “expression of phosphorylated LRP6” value in assay [3] is “decreased”. Also, in assay [4] (8 µM), the colony formation entry was “inhibited colony formation”. The “expression level of active β-catenin” value in assay [7] is listed as “decreased”. Further, the “expression of active β-catenin (non-phosphorylated β-catenin)” value in assay [5] is “decreased”. In addition, the “STD signals (binding to FZD10)” value in assay [6] was “STD signals from H2, H3,4, and H5,6”.

Consider `Cc1cc(/C=C/C#N)cc(C)c1Nc1ccnc(Nc2ccc(C#N)cc2)n1` [Rilpivirine], for which the “50% inhibition cutoff at 100 µM” value in assay [1] is reported as “met the 50% inhibition cutoff at 100 µM”. The colony formation result in assay [2] (setting [10]) is on record as “reduced the colony formation ability”; in assay [4] (setting [11]), “no impact”; in assay [4] (setting [10]) it was “reduced the colony formation ability”. For the same molecule, the “expression of phosphorylated LRP6” value is “decreased” in assay [3] and “reduced” in assay [8]. Moreover, the “expression level of active β-catenin” value in assay [7] is reported as “decreased”. The “expression of active β-catenin (non-phosphorylated β-catenin)” value in assay [5] is “decreased”. Moreover, the “STD signals (binding to FZD10)” value in assay [6] is “STD signals from H2”.
